A short description of the data set: Toxicity liver stage against HepG2, at 10uM. It is filed as cell-based. Also on record: test concentration 10 uM, cell line HepG2-A16-CD81EGFP. The following applies: human, HepG2-A16-CD81EGFP cells; read-out: INHIBITION
The method in brief: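 Uninfected HepG2-A16-CD81EGFP cells, 3 × 10^3 per well, 1536-well, plated on prespotted compound at 10 μM final, parasite-free screening media added to match infected plates; puromycin 10 μM positive, DMSO 0.5% negative; run in parallel with 48 h PbLuc assay at 37 °C, 5% CO2; viability by CellTiter-Glo luminescence, normalized to controls.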
As to `O=C(Cc1cnc(-c2c(Cl)cccc2Cl)s1)N1CCC2(CC1)OCCO2`, the cytotoxicity at 10 µM is -0.367%. For the compound `Cc1nc(NC(=O)CCN2C(=O)c3ccccc3NC2C(C)C)sc1C` (stereo unspecified), the cytotoxicity at 10 µM worked out at 0.308%. With `Cc1ccc(C(=O)NC2CC2)c(-n2cnnn2)c1C`, the cytotoxicity at 10 µM is -2.27%. As for `O=C(CCc1nnc2ccccn2c1=O)NCc1ccco1`, the cytotoxicity at 10 µM is -7.51%.

`O=C(CC1CSc2nccc(=O)n21)NCc1ccco1` (stereo unspecified): the cytotoxicity at 10 µM is -7.2%. Then `CCCc1cc(=O)n(CC(=O)NCCOC)c(-n2nc(C)cc2C)n1`, with 1.69%.

Turning to `CCCC(=O)N1CCC(c2nn(C)c(=O)n2-c2ccccc2)CC1`, the cytotoxicity at 10 µM was 5.91%. To `COCC(=O)N1CC[C@@H]2CN(Cc3ccccc3)S(=O)(=O)[C@@H]2CC1` belongs -0.733%; to `OCc1nnn2c1CN(Cc1cccnc1)CCC2`, 10.1%; to `CCC1=N[C@@]2(CC[C@@H]3CN(CC(=O)N(C)C)C[C@@H]32)C(=O)N1CC(C)C`, 8.18%. As for `COc1ncccc1CN1C[C@@H]2COC[C@]2(CNC(=O)c2ccno2)C1`, the cytotoxicity at 10 µM came out at 8.07%.

With `Cc1ccc(CSc2ncc(Br)c(C(=O)O)n2)cc1`, the cytotoxicity at 10 µM is -2.3%. As to `CC1(C)OCC(CNC(=O)c2cnn(-c3ccc(Cl)cc3)c2N)O1` (stereo unspecified), the cytotoxicity at 10 µM came out at 2.31%. To `CC(C)CNC(=O)CN(Cc1ccc(F)cc1)S(C)(=O)=O` belongs 10.2%. As to `COc1ccccc1C(=O)Nc1c(F)c(C(=O)N2CCCC2)nn1C`, the cytotoxicity at 10 µM was 5.83%. For the compound `CCn1ncc(S(=O)(=O)N[C@@H]2CCC[C@@H](n3ccnc3)[C@@H]2O)c1C`, the cytotoxicity at 10 µM worked out at 1.18%. In the case of `O=c1c2ccccc2nc2n1CCN(Cc1cccs1)CC2`, the cytotoxicity at 10 µM is 2.39%. Regarding `CCN(Cc1ccc(CN(C)C)cc1)C(=O)c1ccncc1O`, the cytotoxicity at 10 µM is -7.19%. For the compound `CNC(=O)C(c1cccc(Cl)c1)C(C)C` (stereo unspecified), the cytotoxicity at 10 µM was 2.02%. For the compound `N#Cc1ccc(CNCCc2cc(F)cc3c2OCOC3)cc1`, the cytotoxicity at 10 µM turned out to be 6.58%. For the compound `O=C(NS(=O)(=O)c1cccnc1)C1CC(c2ccccc2)=NO1` (stereo unspecified), the cytotoxicity at 10 µM is -8.87%.

`CCN(CC)S(=O)(=O)c1cc(NC(=O)CCc2cscn2)ccc1C`: the cytotoxicity at 10 µM was -0.25%. Consider `CC(=O)N1CCCN(CCCSc2ccccc2Cl)CC1`, for which the cytotoxicity at 10 µM was determined as 0.269%. `CNS(=O)(=O)CC(=O)NCc1cc2c(s1)CCCCC2`: the cytotoxicity at 10 µM worked out at 2.42%. For `CCc1noc(C(C)Sc2nnc(C3CC3)n2CC(N)=O)n1` (stereo unspecified), the cytotoxicity at 10 µM was -148%. As for `Cn1c(CN2CCC(N3CCNC3=O)CC2)cc(=O)n(C)c1=O`, the cytotoxicity at 10 µM is -2.03%. Take `O=c1n(CCNCc2cccc3ccccc23)nc2ccccn12`: the cytotoxicity at 10 µM turned out to be 0.551%. Turning to `CCOc1nnc(CN2CCN(CCOC)C(CC)C2)s1` (stereo unspecified), the cytotoxicity at 10 µM is -5.73%. As to `Cc1cc(N2CCCC2c2cccnc2)nc(C)n1` (stereo unspecified), the cytotoxicity at 10 µM was -8.3%. Then `CCC(=O)Nc1ccc(C(C)Nc2nc3c(cnn3C)c(=O)[nH]2)cc1` (stereo unspecified), with 4.01%; and `Cc1cc(CSCc2cc(C)on2)on1`, with 6.42%. Consider `COc1ccc(CNC2CCc3ncnn3C2)cc1OCCCC#N` (stereo unspecified), for which the cytotoxicity at 10 µM was -5.45%. As to `COCC(=O)N[C@H](C(=O)NC(C)c1cccc(C)c1C)C(C)C` (stereo partly specified), the cytotoxicity at 10 µM was determined as 5.38%. Take `CC(NC(=O)NCC(C)(C)C(N)=O)c1nc(-c2ccccc2)cs1` (stereo unspecified): the cytotoxicity at 10 µM amounted to 12.7%.

As to `COCCn1cc(C(=O)N2CCCC2c2cc(C)on2)c2ccccc21` (stereo unspecified), the cytotoxicity at 10 µM was found to be 6.35%. As for `O=C(NC1CCN(c2cccc(C(F)(F)F)n2)CC1)C1CC1`, the cytotoxicity at 10 µM is -0.432%. For `CCC(C)NC(=O)CN1CCOCC1` (stereo unspecified), the cytotoxicity at 10 µM was -5.74%. Take `N#CCCCn1nnc(C2(NC(=O)c3ccccc3)CCCC2)n1`: the cytotoxicity at 10 µM turned out to be 13.6%.

Regarding `CC(C)CS(=O)(=O)CC(=O)N1CCCC1c1noc(C2CC2)n1` (stereo unspecified), the cytotoxicity at 10 µM came to 13.4%. In the case of `OCC(CO)Nc1cccc(C(F)(F)F)n1`, the cytotoxicity at 10 µM is 0.409%. Take `Cc1ccc(-n2nnc(CC(=O)N3CCN(C4CC4)CC3)c2C)cc1`: the cytotoxicity at 10 µM was -8.06%. Regarding `COc1cc(NCc2c(C)noc2C)c(OC)cc1Cl`, the cytotoxicity at 10 µM turned out to be 47%.

For the compound `COCCCNC(=O)Nc1cc(-c2ccccc2C)nn1CCO`, the cytotoxicity at 10 µM was -0.267%. Take `CCOCC1CCN(C(=O)Nc2ccc3c(c2)CCCO3)C1` (stereo unspecified): the cytotoxicity at 10 µM was found to be 10.6%. Consider `CC(C)(CNc1cc(F)ccc1F)S(C)(=O)=O`, for which the cytotoxicity at 10 µM was -2.94%. With `CN(CC(=O)N(CCC#N)c1ccccc1)C1CCc2ccccc21` (stereo unspecified), the cytotoxicity at 10 µM was found to be 3.15%. As for `NCc1ccc(Oc2cccc(Cl)c2Cl)nc1`, the cytotoxicity at 10 µM was determined as 4.75%.

Consider `CN(C(=O)CN1CCc2nn(C)c(=O)cc2C1)c1nccs1`, for which the cytotoxicity at 10 µM turned out to be 10.4%. As for `Cc1nc(C)c(CNCC2CCCn3ccnc32)s1` (stereo unspecified), the cytotoxicity at 10 µM was -14.6%. For `COc1ccc(CC(=O)NC(CC(=O)O)c2ccc(F)cc2)cc1OC` (stereo unspecified), the cytotoxicity at 10 µM was found to be 0.902%. As for `CCc1nc(CCNC(=O)Nc2cc(C(N)=O)sc2C)cs1`, the cytotoxicity at 10 µM worked out at 24.6%.

As to `CN(CCCNc1cc(N2CCCC2CO)ncn1)S(C)(=O)=O` (stereo unspecified), the cytotoxicity at 10 µM is -10.2%. Then `Cn1ccnc1CN1C[C@@H]2OCCN(c3ncccn3)[C@@H]2C1`, with -73%; and `CN(Cc1ccncc1)C1CC2(CCN(Cc3ccccn3)CC2)C1`, with -90.4%. Then `CCOCC1CN(C(=O)N2CCCC2)Cc2cnn(CC)c21` (stereo unspecified), with -77.5%; and `CC1=N[C@@]2(CC[C@@H]3CN(C(=O)NCc4ccccc4C)C[C@@H]32)C(=O)N1`, with -74.9%. For `Cn1cc(CN2CCCC3(CCN3S(C)(=O)=O)C2)cn1` (stereo unspecified), the cytotoxicity at 10 µM was -68.4%.

Take `CCO[C@@H]1CCN(C(=O)c2ccc[nH]2)[C@@H]1Cc1cnn(C)c1`: the cytotoxicity at 10 µM was 1.44%. Regarding `Cc1ccc(C(=O)O)cc1CNC(=O)CN1CC(C)(C)[C@@](C)(O)C1`, the cytotoxicity at 10 µM is -6.03%. Consider `OC1(Cn2ccnc2)CCN(C[C@]2(O)CCCN3CCCC[C@@H]32)CC1`, for which the cytotoxicity at 10 µM worked out at 0.805%. In the case of `O=C1OCC(CO)N1Cc1cccc(Cl)c1F` (stereo unspecified), the cytotoxicity at 10 µM amounted to 0.739%. `Cc1nc(C)c(Cc2nc(C3CC3)n[nH]2)c(=O)[nH]1`: the cytotoxicity at 10 µM was 2.39%.

For `O=C(NC1CCCC1)N1C[C@H]2CN(c3ccncc3)C[C@@]2(C(=O)O)C1`, the cytotoxicity at 10 µM came to 11.3%. For `c1cncc(-c2cccc(-c3ccn(CCN4CCCCC4)n3)c2)c1`, the cytotoxicity at 10 µM was found to be 2.54%. Consider `CCCc1ccc(C(=O)N2CCc3c(nc(C)nc3N(C)C)C2)cc1`, for which the cytotoxicity at 10 µM was -1.34%.

For `NC(=O)CCn1cc(CNCCCc2csc(N)n2)c2ccccc21`, the cytotoxicity at 10 µM came out at 3.1%. For the compound `COCCn1c(=O)n(Cc2ccccc2C)c2cc(C(=O)O)ccc21`, the cytotoxicity at 10 µM was -1.79%. With `O=C(c1cccc(-n2cccn2)c1)N1CCOC(CCO)C1` (stereo unspecified), the cytotoxicity at 10 µM stood at 0.0642%. On to `CCc1c(O)nc(SCC(=O)N(CC)CC)n(C(C)CC)c1=O` (stereo unspecified), for which the cytotoxicity at 10 µM is -6.65%. In the case of `Cc1nccn1CCC(=O)N1CCCN(c2ccccc2)CC1`, the cytotoxicity at 10 µM is -6.08%.

As to `CNS(=O)(=O)c1ccc(CN(C)Cc2nc3ccc(F)cc3[nH]2)cc1`, the cytotoxicity at 10 µM was determined as 17.2%. In the case of `Cc1c(C(=O)N[C@H]2CN(CCS(C)(=O)=O)C[C@@H]2C2CC2)cnn1C`, the cytotoxicity at 10 µM turned out to be 7.02%. Then `OC1CN(Cc2cccc(N3CCOCC3)c2)Cc2ccccc21` (stereo unspecified), with -3.15%; and `Cn1ccn2ncc(C(=O)NCc3cccnc3N3CCCC(O)C3)c12` (stereo unspecified), with -8.01%; and `CN(Cc1cccc(C(=O)Nc2ccnn2C)c1)CC1(C)COC1`, with -5.84%. Consider `O=C(CCN1CCCCO1)N1CC[C@H](O)[C@@H](O)C1`, for which the cytotoxicity at 10 µM was -1.77%. `COCCn1ccnc1CN1CCc2[nH]cnc2C1c1cccc(O)c1` (stereo unspecified): the cytotoxicity at 10 µM is -2%. In the case of `O[C@H]1[C@H](NCCc2ccccn2)c2ccccc2C12CCNCC2`, the cytotoxicity at 10 µM was determined as 13.7%. Then `CNS(=O)(=O)CCNC(=O)[C@@]12CNC[C@@H]1CN(C1CCCC1)C2`, with 1.3%; and `CN(CCCc1cnn(C)c1)C(=O)C1CCOC1` (stereo unspecified), with -13.4%; and `CC(C(=O)Nc1ccc(N2CCCCC2)nc1)n1cncn1` (stereo unspecified), with -31.2%. Consider `Cc1cc(C)n(CC2CN(Cc3cnc(C)s3)CCO2)n1` (stereo unspecified), for which the cytotoxicity at 10 µM was -19.7%.

On to `Cc1cccc(NC2CCN(C(=O)Nc3ccccn3)CC2)n1`, for which the cytotoxicity at 10 µM was -7.92%. Then `Cn1c(C2CC2)nc2c1CCN(CCOc1ccccc1C#N)C2`, with -29.8%.

As to `CC(C)Cc1nc(CN2CCOC(Cn3cccn3)C2)no1` (stereo unspecified), the cytotoxicity at 10 µM was -28.9%. Regarding `CCc1nc(C2CCCN2Cc2nccn2CC(F)(F)F)no1` (stereo unspecified), the cytotoxicity at 10 µM was -17.2%. Then `CN(C)c1ncccc1CNC(=O)NCCN(C)C1CCCC1`, with -11.9%. For `CCOCC(O)CN1CCN(C(=O)c2ccc(OC)cc2F)CC1` (stereo unspecified), the cytotoxicity at 10 µM is -11.9%.

Consider `NC(=O)c1cc(C2CCCN(CCc3ccccn3)C2)n[nH]1` (stereo unspecified), for which the cytotoxicity at 10 µM is -8.44%.

In the case of `CS(=O)(=O)N1C[C@@H](Oc2ccccn2)[C@H]2OCCC[C@H]21`, the cytotoxicity at 10 µM turned out to be 7.78%.

With `CCN1CCOCC12CCN(C(=O)Cc1ccccc1)CC2`, the cytotoxicity at 10 µM is -75.3%.

For the compound `CCS(=O)(=O)NC[C@]12COC[C@H]1CN(Cc1sccc1C)C2`, the cytotoxicity at 10 µM is -75.2%.

For `CCOCC1CN(S(=O)(=O)N(C)C)Cc2cnn(CC)c21` (stereo unspecified), the cytotoxicity at 10 µM came out at 2.26%. Then `Cc1ccc2nc(C3CCN(CC4CC4)CC3)nn2c1`, with 0.806%.

On to `O=C(NCc1ccccn1)[C@H]1COC[C@H]2CN(C3CCCC3)C[C@H]21`, for which the cytotoxicity at 10 µM is -73.6%.

As for `O=C(NC[C@]12COC[C@H]1CN(Cc1cccnc1)C2)c1ccno1`, the cytotoxicity at 10 µM stood at 4.35%.
